The results in this text go back to ChEMBL document CHEMBL1124521, “Effect of structural modifications in the C7-C11 region of the retinoid skeleton on biological activity in a series of aromatic retinoids” (1989).

Bounds are passed on as bounds.

Assay [1] can be described thus: (§1) Inhibition of binding of [3H]all-trans-retinoic acid to cellular retinoic acid binding protein at 3 uM compound concentration, in rat. It counts as functional. More on the design: scale not given: the % may be the effect or the level left. The essentials:
(§2)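 CRABP partially purified from rat testis. Competition of 3 μM retinoid with [³H]-all-trans-retinoic acid, bound ligand separated by Sephadex G-25 gel filtration on 2-mL columns. Triplicate measurements.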

Assay [2] deals with F9. In words: Ability to displace 3 uM retinoid and [3H]all-trans-retinoic acid in F9 embryonal carcinoma cells using F9 Plasminogen Activator releasing assay. It is filed as functional. The conditions noted are these: Mus musculus, F9, 4 days; read-out: ED50 (the source's name).
Assay [3] concerns F9. In words: Ability to displace [3H]all-trans-retinoic acid from F9 embryonal carcinoma cells, was assessed in a F9 laminin release assay. It is filed as functional. As to conditions: Mus musculus, F9, 96 h; read-out: ED50 (the source's name).
The species named for assay [4] is Oryctolagus cuniculus. In words: Percentage inhibition of cholesterol-3-sulfate activity in rabbit at 0.1 nM. It counts as functional. Summed up:
(§3)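 Rabbit tracheal epithelial cells in supplemented Ham's F12, given retinoid (0.1 or 10 nM) in Me₂SO from day 5 for 5 days. Cells were labeled 22 h with 25 μCi/mL Na₂³⁵SO₄, trypsinized, and extracted with CHCl₃/MeOH. Inhibition of ³⁵SO₄ incorporation into cholesterol 3-sulfate was measured relative to control.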

The species named for assay [5] is Oryctolagus cuniculus. In words: Percentage inhibition of cholesterol-3-sulfate activity rabbit at 10 nM. More on the design: scale not given: the % may be the effect or the level left. It counts as functional. The essentials: as §3
The species entered for assay [6] is Oryctolagus cuniculus. In words: cross-linked envelope inhibition assay was performed at 10 nM compound concentration. It is filed as functional. More on the design: scale not given: the % may be the effect or the level left. Summed up:
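Rabbit tracheal epithelial cells exposed to 1 × 10⁻⁸ M retinoid from day 6 of culture. Cross-linked envelope formation was determined on day 12, in triplicate.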

A short description of assay [7]: Inhibitory dose against tracheal organ culture reversal of keratinization. It counts as functional. As to conditions: Cricetulus griseus, Trachea; read-out: ID50 (the source's name). Summed up:
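Retinoid-deficient hamster tracheas in organ culture, scored for reversal of keratinization. At least six cultures per retinoid concentration; ID50 by polynomial interpolation.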

For assay [8], the species on record is Oryctolagus cuniculus. In words: Percentage inhibition of Transglutaminase activity in rabbit at 10 nM. The essentials:
(§4)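 Rabbit tracheal epithelial cells on fibronectin/BSA/vitrogen-coated dishes in supplemented Ham's F12, treated with retinoid in Me₂SO from day 5 for 5 days. Cells were sonicated in PBS with 10 mM dithiothreitol, and transglutaminase activity was measured as [³H]putrescine incorporation into casein, in triplicate.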

Assay [9] has as its target Cellular retinoic acid-binding protein 1 (Gallus gallus) (UniProt P40220).
The target of assay [10] is Ornithine decarboxylase (Mus musculus) (UniProt P00860). In words: Inhibitory effect of compound on the induction of ornithine decarboxylase in CD-1 mouse.
Ornithine decarboxylase (Mus musculus), sequence (P00860 whole entry, looked up): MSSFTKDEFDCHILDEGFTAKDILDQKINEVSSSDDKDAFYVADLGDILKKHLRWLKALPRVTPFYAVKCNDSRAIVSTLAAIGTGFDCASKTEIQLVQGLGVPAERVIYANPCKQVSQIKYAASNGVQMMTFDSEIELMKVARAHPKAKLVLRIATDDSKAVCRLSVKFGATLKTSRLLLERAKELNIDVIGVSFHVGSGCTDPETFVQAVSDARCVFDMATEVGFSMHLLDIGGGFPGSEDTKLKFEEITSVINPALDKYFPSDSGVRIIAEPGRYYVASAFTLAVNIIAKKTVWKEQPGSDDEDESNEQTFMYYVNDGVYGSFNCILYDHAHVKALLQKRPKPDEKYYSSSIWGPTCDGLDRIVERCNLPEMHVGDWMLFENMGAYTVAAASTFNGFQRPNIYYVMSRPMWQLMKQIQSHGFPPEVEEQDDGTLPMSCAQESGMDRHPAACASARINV
Assay [11] has as its target Cellular retinoic acid-binding protein 1 (Gallus gallus) (UniProt P40220). The experiment in a line: Concentration of compound required to inhibit binding of 2.5 uM [3H]all-trans-retinoic acid by 50% in chick. The essentials: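 Chick embryo skin CRABP (12–13-day), with albumin removed on Affi-Gel Blue. Eluates (1 mg protein/0.4 mL) were incubated with saturable [³H]-all-trans-retinoic acid ± 1-, 5-, 10- or 25-fold molar excess of unlabeled retinoid. Free ligand was removed with dextran-coated charcoal, followed by filtration and counting of bound radioactivity. Nonspecific binding was defined with 25-fold excess of retinoic acid. ID50 from semilog plots.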

Assay [12] is described as follows: as §1. More on the design: scale not given: the % may be the effect or the level left. The essentials:
as §2

The species named for assay [13] is Oryctolagus cuniculus. The experiment in a line: Percentage inhibition of Transglutaminase activity in rabbit at 0.1 nM. Further details: scale not given: the % may be the effect or the level left. The essentials: as §4

Cellular retinoic acid-binding protein 1 (Gallus gallus), sequence (P40220 whole entry): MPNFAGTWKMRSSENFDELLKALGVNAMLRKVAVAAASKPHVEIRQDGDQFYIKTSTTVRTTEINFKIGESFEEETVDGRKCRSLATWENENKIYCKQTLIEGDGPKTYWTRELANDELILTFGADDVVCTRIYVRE

On to `CC1=C(/C=C/C(C)=C/C=C/C(C)=C/C(=O)O)C(C)(C)CCC1` [TRETINOIN], for which the Control in assay [1] is 91%; in the assay listed under Oryctolagus cuniculus [5], 5%; in the assay filed under Oryctolagus cuniculus [6], <1%. In addition, the EC50 with F9 [2] is 0.1 nM; with F9 [3], 1.5 nM. The “Cholesterol sulfate synthesis (% of control)” value in the assay listed under Oryctolagus cuniculus [4] was found to be 100%. For the same compound, in [7], the IC50 came to 0.01 nM. The same compound registered a Transglutaminase activity (% of control) in the assay listed under Oryctolagus cuniculus [8] of 15%. For the same compound, the ID50 in assay [9] turned out to be 1000 nM; in [10] it was 0.04 nM.
Take `C/C(=C\c1ccc2c(c1)C(C)(C)CCC2(C)C)c1ccc(C(=O)O)cc1`: the ID50 in assay [11] came out at 1000 nM; in assay [10], 0.03 nM. The Control in assay [12] was 27%; in the assay filed under Oryctolagus cuniculus [5], 1%; in the assay filed under Oryctolagus cuniculus [6], 0%; in the assay filed under Oryctolagus cuniculus [13] it was 10%. Also, the EC50 with F9 [2] was 0.7 nM; with F9 [3], 1.5 nM. The “Cholesterol sulfate synthesis (% of control)” value in the assay filed under Oryctolagus cuniculus [4] was found to be 2%. The IC50 in assay [7] is 0.007 nM. This compound came in with a Transglutaminase activity (% of control) in the assay listed under Oryctolagus cuniculus [8] of 5%.
Regarding `Cc1c(-c2ccc3c(c2)C(C)(C)CCC3(C)C)ccc2cc(C(=O)O)ccc12`, the ID50 worked out at 15000 nM in [11] and 66 nM in assay [10]. Further, the EC50 in the assay with F9 [2] was 3 nM; with F9 [3], > 5000 nM. Besides, the “Cholesterol sulfate synthesis (% of control)” value in the assay listed under Oryctolagus cuniculus [4] is given as 187%. For the same compound, the Control in the assay filed under Oryctolagus cuniculus [5] is 14%; in the assay filed under Oryctolagus cuniculus [6], 5%; in the assay listed under Oryctolagus cuniculus [13], 114%. Besides, the IC50 in [7] came out at 0.08 nM. In the assay listed under Oryctolagus cuniculus [8], this compound showed a Transglutaminase activity (% of control) of 47%.
Take `CC1(C)CCC(C)(C)c2cc(-c3ccc4cc(C(=O)O)ccc4c3)ccc21`: the ID50 in assay [11] was 1600 nM; in [10], 2.2 nM. Besides, the Control was 91% in [12], 2% in the assay listed under Oryctolagus cuniculus [5] and <1% in the assay filed under Oryctolagus cuniculus [6]. The EC50 worked out at 1 nM in the assay on F9 [2] and 31 nM with F9 [3]. In the assay listed under Oryctolagus cuniculus [4], the “Cholesterol sulfate synthesis (% of control)” value turned out to be 15%. Moreover, the IC50 in assay [7] was determined as 0.003 nM. This compound came in with a Transglutaminase activity (% of control) in the assay filed under Oryctolagus cuniculus [8] of 9%.
`CC1(C)CCC(C)(C)c2cc3cc(-c4ccc(C(=O)O)cc4)ccc3cc21`: the ID50 in assay [11] turned out to be 800 nM; in [10], 0.07 nM. Moreover, the EC50 came out at 0.3 nM with F9 [2] and 0.2 nM with F9 [3]. Besides, the “Cholesterol sulfate synthesis (% of control)” value in the assay filed under Oryctolagus cuniculus [4] was found to be 13%. Moreover, the values for the Control in the assay filed under Oryctolagus cuniculus [5], in the assay filed under Oryctolagus cuniculus [6] and in the assay filed under Oryctolagus cuniculus [13] were 2%, <1% and 12%, respectively. Also, the IC50 in assay [7] was 0.01 nM. This compound showed a Transglutaminase activity (% of control) in the assay filed under Oryctolagus cuniculus [8] of 14%.
With `CC1(C)CCC(C)(C)c2cc(C3C[C@H]3c3ccc(C(=O)O)cc3)ccc21` (stereo not given in full), the ID50 in [11] turned out to be 4800 nM; in [10] it was 3.2 nM. Further, the EC50 was determined as 2 nM in the assay with F9 [2] and 90 nM in the assay on F9 [3]. The “Cholesterol sulfate synthesis (% of control)” value in the assay listed under Oryctolagus cuniculus [4] is listed as 73%. The figures for the Control in the assay filed under Oryctolagus cuniculus [5], in the assay filed under Oryctolagus cuniculus [6] and in the assay filed under Oryctolagus cuniculus [13] were 2%, <1% and 130%, respectively. The IC50 in [7] is > 0.1 nM. Besides, the Transglutaminase activity (% of control) in the assay listed under Oryctolagus cuniculus [8] came to 23%.
Turning to `C/C(=C(/C)c1ccc2c(c1)C(C)(C)CCC2(C)C)c1ccc(C(=O)O)cc1`, the ID50 in [11] worked out at 1000 nM; in assay [10], 142 nM. The values for the EC50 with F9 [2] and with F9 [3] were > 10 nM and > 100 nM, respectively. In the assay filed under Oryctolagus cuniculus [4], the “Cholesterol sulfate synthesis (% of control)” value is 73%. Moreover, the Control in the assay filed under Oryctolagus cuniculus [5] stood at 33%; in the assay listed under Oryctolagus cuniculus [6] it was 100%. Besides, the IC50 in assay [7] was > 10 nM. In the assay filed under Oryctolagus cuniculus [8], this compound registered a Transglutaminase activity (% of control) of 68%.
In the case of `Cc1cc2c(cc1-c1ccc3cc(C(=O)O)ccc3c1)C(C)(C)CCC2(C)C`, the ID50 in assay [11] is 4800 nM; in assay [10], 0.4 nM. For the same compound, the EC50 is 0.5 nM in the assay with F9 [2] and > 100 nM with F9 [3]. Further, the “Cholesterol sulfate synthesis (% of control)” value in the assay listed under Oryctolagus cuniculus [4] came to 12%. The Control in the assay filed under Oryctolagus cuniculus [5] is 2%; in the assay listed under Oryctolagus cuniculus [6] it was <1%; in the assay listed under Oryctolagus cuniculus [13], 37%. Moreover, the IC50 in assay [7] came out at 0.02 nM. In the assay filed under Oryctolagus cuniculus [8], this compound came in with a Transglutaminase activity (% of control) of 11%.
Consider `C/C(=C\c1ccc(C(=O)O)cc1)c1ccc2c(c1)C(C)(C)CCC2(C)C`, for which the results for the ID50 in assay [11] and in assay [10] were 800 nM and 0.03 nM, respectively. Also, the Control in [12] was 100%; in the assay listed under Oryctolagus cuniculus [5] it was 1%; in the assay listed under Oryctolagus cuniculus [6], <1%. Further, the EC50 in the assay with F9 [2] is 0.08 nM; in the assay with F9 [3] it was 1.5 nM. The “Cholesterol sulfate synthesis (% of control)” value in the assay filed under Oryctolagus cuniculus [4] worked out at 6%. For the same compound, the IC50 in assay [7] is 0.002 nM. The same compound displayed a Transglutaminase activity (% of control) in the assay listed under Oryctolagus cuniculus [8] of 1%.
